Laboratory results from ChEMBL document CHEMBL4673248, “Discovery and Characterization of BAY 1214784, an Orally Available Spiroindoline Derivative Acting as a Potent and Selective Antagonist of the Human Gonadotropin-Releasing Hormone Receptor as Proven in a First-In-Human Study in Postmenopausal Women” (J Med Chem, 2020).

Experiments:
[1] = target: T1, Gonadotropin-releasing hormone receptor (Rattus norvegicus, UniProt P30969); test: Antagonist activity at rat GnRH receptor expressed in CHO-K1 cells assessed as inhibition of buserelin-induced response preincubated for 20 mins followed by buserelin addition and measured after 60 mins by TR-FRET assay; assay type: cell-based
T1 sequence (P30969 whole entry): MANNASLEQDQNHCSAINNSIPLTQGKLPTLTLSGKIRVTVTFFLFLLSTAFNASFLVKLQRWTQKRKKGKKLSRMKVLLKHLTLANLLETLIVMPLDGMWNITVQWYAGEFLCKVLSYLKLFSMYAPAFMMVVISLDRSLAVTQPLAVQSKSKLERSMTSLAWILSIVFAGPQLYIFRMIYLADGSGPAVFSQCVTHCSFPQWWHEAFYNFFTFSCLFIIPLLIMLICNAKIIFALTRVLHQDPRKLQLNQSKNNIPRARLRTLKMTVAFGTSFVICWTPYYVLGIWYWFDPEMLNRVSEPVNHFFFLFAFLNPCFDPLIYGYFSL
In short: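 Frozen rat-receptor cells: thawed, seeded overnight in serum-containing Ham's F12, Accutase-harvested, resuspended in serum-free medium with IP1-d2, 1 h at 37 °C. 1.0 × 10^4 cells/well, 20 min compound preincubation at rt, then 1× EC80 LHRH or buserelin in HEPES stimulation buffer pH 7.4 for 60 min at 37 °C. Tb-anti-IP1 lysis (1:38), HTRF read 60 min later.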

[2] = Antagonist activity at cynomolgus monkey GnRH receptor expressed in CHO-K1 cells assessed as inhibition of buserelin-induced response preincubated for 20 mins followed by buserelin addition and measured after 60 mins by TR-FRET assay; assay type: cell-based; conditions: Macaca fascicularis
In short: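 Frozen CHO-K1 cells expressing cynomolgus receptor: thawed, 1 h recovery at 37 °C with IP1-d2 tracer. 5000 cells/well in Ham's F12, 20 min preincubation with compound at rt. Buserelin added at 1× EC80 in HEPES stimulation buffer pH 7.4 with LiCl, 60 min at 37 °C. Lysis with Tb-anti-IP1 antibody (1:20), HTRF IP1 read after 60 min. Duplicates, up to 11 concentrations.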

[3] = Efflux ratio of apparent permeability across basolateral to apical side over apical to basolateral side in human Caco2 cells at 2 uM measured after 2 hrs by LC-MS/MS analysis; assay type: ADME, cell-based; conditions: Caco-2
In short: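 Caco-2 monolayers grown 15 d, integrity checked by TEER. Compound 2 µM added apical or basolateral in FCS-free HEPES carbonate buffer pH 7.2, incubated 2 h at 37 °C. Both compartments sampled before and after, analysed by LC-MS/MS after MeOH precipitation. Papp computed from receiver peak area, surface area and time. Efflux ratio taken as Papp B–A/Papp A–B.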

[4] = Clearance in Wistar rat at 0.5 mg/kg, iv by LC-MS/MS analysis; assay type: ADME, organism-based; conditions: Wistar, in vivo
[5] = Half life in Wistar rat at 0.5 mg/kg, iv by LC-MS/MS analysis; assay type: ADME, organism-based; conditions: in vivo
[6] = Oral bioavailability in Wistar rat at 2 mg/kg by LC-MS/MS analysis; assay type: ADME, organism-based; conditions: in vivo
Rattus norvegicus = test: Suppression of ovariectomized-induced increase in plasma luteinizing hormone level in po dosed Wistar Han rat measured up to 24 hrs; assay type: functional; conditions: time hrs <=24
In short: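 Ovariectomized rats given single oral doses, range 1 to 30 mg/kg. Plasma LH followed over time, with cetrorelix at 0.1 mg/kg sc as reference. ED50 calculated from the dose-response.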

[7] = target: T2, Gonadotropin-releasing hormone receptor (Homo sapiens, UniProt P30968); test: Inhibition of Tag-lite green-labeled agonist binding to terbium fluorophore-labeled human N-terminal SNAP-tag GnRh receptor expressed in HEK293 cells by TR-FRET assay; assay type: cell-based
T2 sequence (P30968 whole entry): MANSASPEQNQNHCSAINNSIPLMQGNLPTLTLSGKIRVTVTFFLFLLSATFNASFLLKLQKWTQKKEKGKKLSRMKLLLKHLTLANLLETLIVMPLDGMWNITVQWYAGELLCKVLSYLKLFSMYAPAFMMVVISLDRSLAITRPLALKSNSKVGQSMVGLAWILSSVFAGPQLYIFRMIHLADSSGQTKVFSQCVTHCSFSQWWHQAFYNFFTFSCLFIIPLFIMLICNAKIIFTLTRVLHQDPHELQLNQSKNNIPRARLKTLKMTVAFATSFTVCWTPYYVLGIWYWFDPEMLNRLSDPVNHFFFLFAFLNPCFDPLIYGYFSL
In short: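 Frozen transiently transfected HEK293 with Tb-labelled SNAP-tag hGnRH-R, 5.6 × 10^4 cells/well in Tag-lite buffer. Green-labelled agonist 4 nM. Nonspecific wells received buserelin 10 µM. Incubated 60 min at rt, TR-FRET 520/495 nm ratio read.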

Cannabinoid receptor 1 = Cannabinoid receptor 1 (Homo sapiens, UniProt P21554); test: Inhibition of CB1 receptor (unknown origin)
[8] = target: Mitogen-activated protein kinase 3 (Homo sapiens, UniProt P27361); test: Inhibition of MAPK3 (unknown origin)
[9] = target: Mitogen-activated protein kinase 14 (Homo sapiens, UniProt Q16539); test: Inhibition of MAPK14 (unknown origin)
[10] = Chemical stability of compound at pH 1 to 10 measured up to 24 hrs by UV-HPLC analysis; assay type: physicochemical; conditions: buffer, pH 1, 24 h
In short: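 10 mM DMSO stock diluted in MeCN, then into pH 1, 7 or 10 buffer. Held at 37 °C, HPLC-UV injections at 0, 1, 2 and 24 h. Recovery given as peak area relative to time zero.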

[11] = Clearance in rat liver microsomes at 1 uM measured upto 60 mins in presence of NADP generating system by LC-MS/MS analysis; assay type: ADME, Microsome; conditions: 1 h
[12] = Clearance in cynomolgus monkey liver microsomes; assay type: ADME, Macaca fascicularis, Microsome
[13] = Maximum oral bioavailability in cynomolgus monkey liver microsomes based well stirred liver model; assay type: ADME, Macaca fascicularis, Microsome; conditions: read-out: Fmax
[14] = Maximum oral bioavailability in dog hepatocytes; assay type: ADME, Canis lupus familiaris, Hepatocyte; conditions: read-out: Fmax
[15] = target: T2, Gonadotropin-releasing hormone receptor; test: Inhibition of Tag-lite green-labeled agonist binding to terbium fluorophore-labeled human N-terminal SNAP-tag GnRh receptor expressed in HEK293 cells assessed as dissociation constant by TR-FRET assay; assay type: cell-based
[16] = target: T2, Gonadotropin-releasing hormone receptor; test: Inhibition of Tag-lite green-labeled agonist binding to terbium fluorophore-labeled human N-terminal SNAP-tag GnRh receptor expressed in HEK293 cells assessed as equilibrium dissociation constant by TR-FRET assay; assay type: cell-based

Mitogen-activated protein kinase 14, sequence (Q16539 whole entry): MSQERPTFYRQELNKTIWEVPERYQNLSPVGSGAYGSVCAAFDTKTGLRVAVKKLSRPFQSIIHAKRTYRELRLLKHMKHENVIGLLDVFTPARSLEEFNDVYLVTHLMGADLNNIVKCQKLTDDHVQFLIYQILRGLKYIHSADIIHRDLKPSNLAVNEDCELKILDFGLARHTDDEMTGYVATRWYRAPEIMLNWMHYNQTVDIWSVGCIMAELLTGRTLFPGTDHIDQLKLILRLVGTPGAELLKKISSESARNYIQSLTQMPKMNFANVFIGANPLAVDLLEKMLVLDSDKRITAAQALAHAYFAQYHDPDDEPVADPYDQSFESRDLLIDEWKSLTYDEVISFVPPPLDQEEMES
Cannabinoid receptor 1, sequence (P21554 whole entry): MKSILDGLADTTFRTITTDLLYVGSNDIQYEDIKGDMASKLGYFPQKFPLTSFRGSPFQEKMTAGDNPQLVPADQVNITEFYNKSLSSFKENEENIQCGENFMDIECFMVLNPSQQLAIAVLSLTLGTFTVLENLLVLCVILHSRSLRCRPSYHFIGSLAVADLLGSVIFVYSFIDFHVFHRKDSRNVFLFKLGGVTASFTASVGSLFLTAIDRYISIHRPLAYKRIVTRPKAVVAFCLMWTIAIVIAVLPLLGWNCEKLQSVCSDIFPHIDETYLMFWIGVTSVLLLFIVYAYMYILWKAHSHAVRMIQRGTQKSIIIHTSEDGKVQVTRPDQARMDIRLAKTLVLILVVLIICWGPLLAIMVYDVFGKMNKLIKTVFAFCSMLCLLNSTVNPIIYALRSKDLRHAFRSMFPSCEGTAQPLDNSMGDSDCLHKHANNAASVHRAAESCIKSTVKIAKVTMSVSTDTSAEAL
Mitogen-activated protein kinase 3, sequence (P27361 whole entry): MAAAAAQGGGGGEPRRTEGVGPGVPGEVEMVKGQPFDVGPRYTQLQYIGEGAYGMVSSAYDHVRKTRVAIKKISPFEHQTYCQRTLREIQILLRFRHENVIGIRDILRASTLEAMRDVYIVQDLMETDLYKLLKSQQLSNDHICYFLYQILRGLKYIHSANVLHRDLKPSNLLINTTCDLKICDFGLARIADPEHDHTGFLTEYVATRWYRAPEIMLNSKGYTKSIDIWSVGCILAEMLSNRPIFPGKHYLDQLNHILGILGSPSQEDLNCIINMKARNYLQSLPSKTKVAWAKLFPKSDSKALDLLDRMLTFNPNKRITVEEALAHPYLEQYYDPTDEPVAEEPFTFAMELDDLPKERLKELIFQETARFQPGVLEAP

O=C(NCc1ncc(C(F)(F)F)cc1Cl)c1ccc2c(c1)C1(CCS(=O)(=O)CC1)[C@H](C1CC1)N2S(=O)(=O)c1ccc(F)cc1 [BAY-784]
IC50 [1]: 24 nM
IC50 [2]: 35 nM
efflux ratio at 2 h, 2 µM [3]: 10
clearance [4]: 9 mL/min/kg
half-life [5]: 16 h
bioavailability [6]: 48%
ED50 (Rattus norvegicus): 4.5 mg/kg
IC50 [7]: 27 nM
IC50 (Cannabinoid receptor 1): 3400 nM
IC50 [8]: 4900 nM
IC50 [9]: 10700 nM
Stabilty [10]: Stable
CLH [11]: 6.33 mL/min/kg
CLH [12]: 8.17 mL/min/kg
Fh [13]: 81%
Fh [14]: 65%
Kd [15]: 9.83 nM
Kd [16]: 5.52 nM
